# Test results: ChEMBL document CHEMBL4130564, “Indolylalkyltriphenylphosphonium Analogues Are Membrane-Depolarizing Mycobactericidal Agents” (ACS Med Chem Lett, 2017)
# The source made the active and inactive calls. The calls are words filed in the database; no cut-off is given here.
# What was measured:
# [1] = tested on: Lipid bilayer; assay: Binding affinity to DMPG vesicles assessed as change in enthalpy at 2 mM by differential scanning calorimetric analysis (reference value: -20.63 kJ/mol)
# Summary of the method: (§1)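 Compound-loaded vesicles of negatively charged dimyristoylphosphatidylglycerol, used as a bacterial membrane surrogate, were scanned by differential scanning calorimetry. The gel-to-liquid melting endotherm was read for melting temperature (Tm) and calorimetric enthalpy (ΔH).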
# [2] = tested on: Mycobacterium tuberculosis; assay: Antibacterial activity against Mycobacterium bovis BCG ATCC 35734 after 5 days by broth dilution method; assay type: functional; details: BCG str. ATCC 35743, 120 h
# Summary of the method: (§2)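 Broth dilution; growth read by turbidity; MIC50 and MIC90 are the concentrations reducing growth by 50% and 90% relative to untreated controls; average of two or more separate determinations.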
# [3] = tested on: Lipid bilayer; assay: Binding affinity to DMPG vesicles assessed as melting transition temperature by differential scanning calorimetric analysis (reference value: 21.09 to 23.28 degC)
# [4] = tested on: Mycobacterium tuberculosis; assay: Bactericidal activity against Mycobacterium bovis BCG ATCC 35734 assessed as increase in propidium iodide uptake at 4 uM after 1 to 5 days by flow cytometry; assay type: functional, organism-based; details: BCG str. ATCC 35743
# [5] = tested on: Mycobacterium tuberculosis; assay: Bactericidal activity against Mycobacterium bovis BCG ATCC 35734 assessed as reduction in colony forming units at 4 uM after 1 to 5 days by time kill assay; assay type: functional, organism-based; details: BCG str. ATCC 35743
# [6] = tested on: Mycobacterium tuberculosis; assay: Bactericidal activity against Mycobacterium bovis BCG ATCC 35734 assessed as suppression of reductive capacity by measuring decrease in formazan formation after 0.5 to 1 hr by MTT reduction assay; assay type: functional, organism-based; details: BCG str. ATCC 35743
# Summary of the method: (§3)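 BCG cultures exposed to 0.2–100 μM for 30 min and 1 h, then MTT added; formazan production read at 595 nm against drug-free basal absorbance; CCCP 100 μM reference; representative of two independent experiments.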
# [7] = tested on: Mycobacterium tuberculosis; assay: Bactericidal activity against Mycobacterium bovis BCG ATCC 35734 assessed as reduction in membrane potential by measuring red to green fluorescent ratio at 24 uM measured at 20 mins to 3 hrs by DiOC2-dye based fluorescence assay; assay type: functional, organism-based; details: BCG str. ATCC 35743
# [8] = tested on: Mycobacterium bovis BCG str. ATCC 35743; assay: Inhibition of NDH2 in Mycobacterium bovis BCG ATCC 35734 assessed as reduction in oxygen consumption at 80 uM after 1 hr by methylene blue-based assay
# Summary of the method: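 Mid-log M. bovis BCG cultures in 7H9 medium were exposed to compound, then methylene blue was added (0.001%) and the tubes were incubated oxygen-free at 37 °C for […]. Oxygen use was read as methylene blue decolorization. Controls were medium-only tubes and drug-free culture.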
# [9] = tested on: Mycobacterium tuberculosis; assay: Bactericidal activity against Mycobacterium bovis BCG ATCC 35734 assessed as suppression of reductive capacity by measuring decrease in formazan formation at 100 uM after 0.5 to 1 hr by MTT reduction assay; assay type: functional; parameters: scale not given: the % may be the effect or the level left; summary of the method: as §3
# [10] = tested on: Mycobacterium tuberculosis; assay: Bactericidal activity against Mycobacterium bovis BCG ATCC 35734 assessed as reduction in membrane potential by measuring red to green fluorescent ratio at 100 uM measured at 3 hrs by DiOC2-dye based fluorescence assay; assay type: functional, organism-based; details: BCG str. ATCC 35743
# [11] = tested on: Mycobacterium tuberculosis; assay: Bactericidal activity Mycobacterium bovis BCG ATCC 35734 assesses as cell death at 15 times MIC90 after 1 hr in presence of methylene blue; assay type: functional, organism-based; details: BCG str. ATCC 35743
# [12] = tested on: Mycobacterium tuberculosis; assay: Bactericidal activity against Mycobacterium bovis BCG ATCC 35734 assessed as reduction in oxygen consumption at 5 times MIC90 after 1 hr by methylene blue-based assay; assay type: functional, organism-based; details: BCG str. ATCC 35743
# [13] = Hemolytic activity against human RBC after 1 hr; assay type: ADME, cell-based, Erythrocyte; details: human red blood cells (erythrocytes)
# Summary of the method: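 Human red blood cells were exposed to compound, and lysis was scaled against Triton X-100 (2% v/v), taken as 100% hemolysis. HC50 was the concentration lysing 50% of cells, averaged over two or more separate determinations.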
# [14] = tested on: Mycobacterium tuberculosis; assay: Antibacterial activity against Mycobacterium tuberculosis H37Rv ATCC 27294 after 7 days by broth dilution method; assay type: functional; details: H37Rv ATCC 27294, 168 h; summary of the method: as §2
# [15] = tested on: Mycobacterium tuberculosis; assay: Bactericidal activity against Mycobacterium bovis BCG ATCC 35734 assessed as reduction in colony forming units at 6 uM after 1 to 5 days by time kill assay; assay type: functional, organism-based; details: BCG str. ATCC 35743
# [16] = tested on: Mycobacterium tuberculosis; assay: Bactericidal activity against Mycobacterium bovis BCG ATCC 35734 assessed as cell elongation at 12 uM after 1 to 5 days by acid-fast staining-based light microscopy; assay type: functional, organism-based; details: BCG str. ATCC 35743
# [17] = tested on: Mycobacterium tuberculosis; assay: Bactericidal activity against Mycobacterium bovis BCG ATCC 35734 assessed as reduction in membrane potential by measuring red to green fluorescent ratio at 12 uM measured at 20 mins to 3 hrs by DiOC2-dye based fluorescence assay; assay type: functional, organism-based; details: BCG str. ATCC 35743
# [18] = tested on: Lipid bilayer; assay: Binding affinity to DMPG vesicles assessed as increase in melting transition temperature by differential scanning calorimetric analysis; summary of the method: as §1
# [19] = tested on: Mycobacterium tuberculosis; assay: Bactericidal activity against Mycobacterium bovis BCG ATCC 35734 assessed as reduction in membrane potential by measuring red to green fluorescent ratio at 12 uM measured after 1 to 5 days by DiOC2-dye based fluorescence assay; assay type: functional, organism-based; details: BCG str. ATCC 35743
# Summary of the method: (§4)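 Membrane potential in treated BCG cultures tracked as DiOC2 red/green fluorescence ratio over extended exposure of 1, 3 and 5 days.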
# [20] = tested on: Mycobacterium tuberculosis; assay: Bactericidal activity against Mycobacterium bovis BCG ATCC 35734 assessed as reduction in oxygen consumption at 10 times MIC90 after 1 hr by methylene blue-based assay; assay type: functional, organism-based; details: BCG str. ATCC 35743
# [21] = tested on: Mycobacterium tuberculosis; assay: Bactericidal activity against Mycobacterium bovis BCG ATCC 35734 assessed as increase in propidium iodide uptake at 6 uM after 1 to 5 days by flow cytometry; assay type: functional, organism-based; details: BCG str. ATCC 35743
# [22] = tested on: Mycobacterium tuberculosis; assay: Bactericidal activity against Mycobacterium bovis BCG ATCC 35734 assessed as reduction in oxygen consumption at 15 times MIC90 after 1 hr by methylene blue-based assay; assay type: functional, organism-based; details: BCG str. ATCC 35743
# [23] = tested on: Mycobacterium tuberculosis; assay: Bactericidal activity against Mycobacterium bovis BCG ATCC 35734 assessed as reduction in colony forming units after 5 days; assay type: functional, BCG str. ATCC 35743; details: for MBC: Mycobacterium tuberculosis, BCG ATCC 35734, 120 h, read-out: MBC99.9
# [24] = tested on: Vero C1008; assay: Cytotoxicity against African green monkey Vero E6 cells assessed as reduction in cell viability after 48 hrs by cell titre 96 aqueous one solution-based assay; details: Chlorocebus sabaeus, Vero C1008, 48 h
# Summary of the method: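 Vero cell viability was compared with untreated control cells. IC50 was taken as the concentration giving 50% loss of viability, averaged over two or more separate determinations.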
# [25] = tested on: Mycobacterium tuberculosis; assay: Bactericidal activity against Mycobacterium bovis BCG ATCC 35734 assessed as reduction in membrane potential by measuring red to green fluorescent ratio at 24 uM measured after 1 to 5 days by DiOC2-dye based fluorescence assay; assay type: functional, organism-based; details: BCG str. ATCC 35743; summary of the method: as §4
# [26] = tested on: Mycobacterium tuberculosis; assay: Bactericidal activity against Mycobacterium bovis BCG ATCC 35734 assessed as cell elongation at 24 uM after 1 to 5 days by acid-fast staining-based light microscopy; assay type: functional, organism-based; details: BCG str. ATCC 35743
# [27] = tested on: Mycobacterium tuberculosis; assay: Bactericidal activity against Mycobacterium bovis BCG ATCC 35734 assessed as increase in propidium iodide uptake at 1.6 uM after 1 to 5 days by flow cytometry; assay type: functional, organism-based; details: BCG str. ATCC 35743
# [28] = tested on: Mycobacterium tuberculosis; assay: Bactericidal activity against Mycobacterium bovis BCG ATCC 35734 assessed as reduction in colony forming units at 1.6 uM after 1 to 5 days by time kill assay; assay type: functional, organism-based; details: BCG str. ATCC 35743
# [29] = tested on: Mycobacterium tuberculosis; assay: Bactericidal activity against Mycobacterium bovis BCG ATCC 35734 assessed as reduction in membrane potential by measuring red to green fluorescent ratio at 0.08 uM measured at 20 mins to 3 hrs by DiOC2-dye based fluorescence assay; assay type: functional, organism-based; details: BCG str. ATCC 35743
compound,measurement,setting,value
CCC[P+](c1ccccc1)(c1ccccc1)c1ccccc1,deltaH,[1],-2.74 kcal/mol
same,MIC50,[2],> 50 µM
same,MIC90,[2],> 50 µM
same,Tm,[3],21.1 to 23.2 °C
CCCCCCCCn1cc(CN2CCC3(CCc4ccccc43)CC2)c2ccc(OC)cc21,Activity,[4],Active
same,Activity,[5],Active
CCCCC[P+](c1ccccc1)(c1ccccc1)c1ccccc1,MIC50,[2],28 µM
same,MIC90,[2],> 50 µM
same,Activity,[6],inactive
same,Activity,[7],inactive
CSc1ccc2c(c1)N(CCC1CCCCN1C)c1ccccc1S2 (configuration not stated),inhibition,[8],Active
CCCCCn1ccc2cccc(OC)c21,MIC50,[2],> 50 µM
same,MIC90,[2],> 50 µM
same,Activity,[6],inactive
same,Activity,[7],inactive
N#CC(C#N)=NNc1cccc(Cl)c1 [CARBONYL CYANIDE M-CHLOROPHENYLHYDRAZONE],Activity,[9],50%
same,Activity,[10],Active
COc1cccc2ccn(CCCCC[P+](c3ccccc3)(c3ccccc3)c3ccccc3)c12.[I-],Activity,[11],Toxic
same,Activity,[12],inactive
same,HC50 at 1 h,[13],> 300 µM
same,MIC50,[14],2 µM
same,MIC90,[14],6 µM
same,Activity,[15],Active
same,Activity,[16],Active
same,MIC50,[2],2 µM
same,MIC90,[2],3 µM
same,Activity,[17],Active
same,ΔTm,[18],1 °C
same,Activity,[6],Dose-dependent effect
same,Activity,[19],Active
same,Activity,[20],Active
same,Activity,[21],Active
same,Activity,[22],Active
same,MBC99,[23],3 µM
same,MBC,[23],6 µM
same,IC50,[24],18 µM
O=[N+]([O-])c1cccc2c1ccn2CCCCC[P+](c1ccccc1)(c1ccccc1)c1ccccc1.[I-],Activity,[11],Toxic
same,Activity,[12],inactive
same,HC50 at 1 h,[13],196 µM
same,MIC50,[14],4 µM
same,MIC90,[14],6 µM
same,Activity,[15],Active
same,MIC50,[2],2 µM
same,MIC90,[2],3 µM
same,Activity,[25],Active
same,ΔTm,[18],1 °C
same,Activity,[6],Dose-dependent effect
same,Activity,[20],Active
same,Activity,[21],Active
same,Activity,[22],Active
same,MBC99,[23],3 µM
same,MBC,[23],6 µM
same,Activity,[7],Active
same,IC50,[24],36 µM
same,Activity,[26],Active
CCCn1ccc2cc(F)ccc21,deltaH,[1],-4.77 kcal/mol
same,MIC50,[2],> 50 µM
same,MIC90,[2],> 50 µM
same,Tm,[3],20.1 °C
NNC(=O)c1ccncc1,Activity,[27],inactive
same,Activity,[28],Active
CO[C@H]1/C=C/O[C@@]2(C)Oc3c(C)c(O)c4c(O)c(c(/C=N/N5CCN(C)CC5)c(O)c4c3C2=O)NC(=O)/C(C)=C\C=C\[C@H](C)[C@H](O)[C@@H](C)[C@@H](O)[C@@H](C)[C@H](OC(C)=O)[C@@H]1C,Activity,[29],inactive
